The source made the active and inactive calls. The rule behind the calls is not given here.
Biological target: Metabotropic glutamate receptor 7 (Rattus norvegicus) (UniProt P35400)
Assay: L-AP4 potency shift at rat mGlu7 – cell-based, TRex293, Galpha15, Fluo4 calcium, selectivity assay for mGlu5 silent allosteric modulator project (AID 652203)
Details: rmGlu7+Galpha15 TRex293, L-AP4 calcium Fluo4 fold shift; at 10 µM
How it was run: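 Assay system: TRex293 cells expressing rat mGlu7 plus Galpha15; Technique: Fluo4 calcium fluorescence; Medium: pH 7.4 buffer with probenecid; Timing: compound at 20 s, agonist 60 s later; Doses: single test-compound dose of 10 µM, 1% DMSO final; Evaluation: shift in L-AP4 response caused by compound; Reagent: L-AP4, 3.9 µM–1 mM, 9 concentrations.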

Sequence of Metabotropic glutamate receptor 7 (Rattus norvegicus) (P35400 whole entry, looked up): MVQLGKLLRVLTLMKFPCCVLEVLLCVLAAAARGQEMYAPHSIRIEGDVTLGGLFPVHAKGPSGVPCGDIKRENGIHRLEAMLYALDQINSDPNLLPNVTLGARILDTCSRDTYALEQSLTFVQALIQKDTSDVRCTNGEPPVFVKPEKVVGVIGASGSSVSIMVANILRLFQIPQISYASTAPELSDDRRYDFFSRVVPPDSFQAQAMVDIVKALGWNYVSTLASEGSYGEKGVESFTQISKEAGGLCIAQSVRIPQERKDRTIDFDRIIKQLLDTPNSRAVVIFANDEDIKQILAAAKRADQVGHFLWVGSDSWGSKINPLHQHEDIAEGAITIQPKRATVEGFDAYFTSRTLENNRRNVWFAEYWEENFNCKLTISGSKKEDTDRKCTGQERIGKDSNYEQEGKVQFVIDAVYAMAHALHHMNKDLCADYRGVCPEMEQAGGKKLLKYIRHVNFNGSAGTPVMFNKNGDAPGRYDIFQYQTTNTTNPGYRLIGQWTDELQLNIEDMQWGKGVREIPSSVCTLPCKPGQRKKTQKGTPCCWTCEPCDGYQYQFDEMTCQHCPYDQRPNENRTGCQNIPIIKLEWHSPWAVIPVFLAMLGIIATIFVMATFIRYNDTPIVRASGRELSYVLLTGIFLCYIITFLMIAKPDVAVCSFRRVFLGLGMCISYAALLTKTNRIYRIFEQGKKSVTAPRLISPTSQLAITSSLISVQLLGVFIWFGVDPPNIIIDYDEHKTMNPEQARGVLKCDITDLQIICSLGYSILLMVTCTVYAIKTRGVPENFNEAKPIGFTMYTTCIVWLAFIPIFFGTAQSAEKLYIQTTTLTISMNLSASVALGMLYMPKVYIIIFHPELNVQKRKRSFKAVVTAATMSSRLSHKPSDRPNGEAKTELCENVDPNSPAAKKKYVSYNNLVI

fold shift of L-AP4 EC50: 0.696 (inactive)
SMILES: O=C(c1ccc(C#Cc2cccc(F)c2)cn1)N1CC2CC2C1 (stereo unspecified)

— PubChem BioAssay AID652203 (Vanderbilt Specialized Chemistry Center, 2013)
